According to ChEMBL document CHEMBL3046016, “Antifeedant and growth inhibitory effects of some neo-clerodane diterpenoids isolated from Clerodendron species (Verbenaceae) on Earias vitella and Spodoptera litura” (2003):

How the values were obtained:
Type in all cases: functional
Earias vittella [1] = experiment: Insecticidal activity against third-instar larval stage of Earias vitella assessed as total larval duration time at 10 ug/cm3 administered through artificial diet containing Abelmoschus esculentus seed powder (reference value: 8.2 +/- 0.48 days)
Spodoptera litura [2] = experiment: Antifeedant activity against third-instar larval stage of Spodoptera litura in compound-treated castor leaves assessed as decrease in diet consumption at 5 ug/cm2 after 24 hr by no-choice leaf disk assay relative to acetone-treated control; set-up: scale not given: the % may be the effect or the level left
How it was run: (§1)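 Larvae were reared on castor leaves at 25 ± 2 °C. In a no-choice test, compound in acetone was painted on the abaxial side of castor leaf disks and air-dried. Five freshly molted third-instar larvae, starved 4 h, were placed per Petri dish with wet cotton. There were five replicates. After 24 h, consumed leaf area was read on a leaf area meter. %AF = 100 − (treated/control)×100.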

Spodoptera litura [3] = experiment: Antifeedant activity against third-instar larval stage of Spodoptera litura in compound-treated castor leaves assessed as decrease in diet consumption at 10 ug/cm2 after 24 hr by no-choice leaf disk assay relative to acetone-treated control; set-up: scale not given: the % may be the effect or the level left; how it was run: as §1
Spodoptera litura [4] = experiment: Insecticidal activity against female adult Spodoptera litura in compound-treated castor leaves assessed as adult longevity time at 5 ug/cm2 (reference value: 10 +/- 0.63 days)
Spodoptera litura [5] = experiment: Insecticidal activity against female adult Spodoptera litura in compound-treated castor leaves assessed as adult longevity time at 10 ug/cm2 (reference value: 10 +/- 0.63 days)
Spodoptera litura [6] = experiment: Insecticidal activity against male adult Spodoptera litura in compound-treated castor leaves assessed as adult longevity time at 5 ug/cm2 (reference value: 9.4 +/- 0.48 days)
Spodoptera litura [7] = experiment: Insecticidal activity against male adult Spodoptera litura in compound-treated castor leaves assessed as adult longevity time at 10 ug/cm2 (reference value: 9.4 +/- 0.48 days)
Spodoptera litura [8] = experiment: Insecticidal activity against adult Spodoptera litura in compound-treated castor leaves assessed as adult deformity at 5 ug/cm2 relative to control
Spodoptera litura [9] = experiment: Insecticidal activity against adult Spodoptera litura in compound-treated castor leaves assessed as adult deformity at 10 ug/cm2 relative to control
Spodoptera litura [10] = experiment: Insecticidal activity against adult Spodoptera litura in compound-treated castor leaves assessed as adult emergence at 5 ug/cm2 relative to control
Spodoptera litura [11] = experiment: Insecticidal activity against adult Spodoptera litura in compound-treated castor leaves assessed as adult emergence at 10 ug/cm2 relative to control
Spodoptera litura [12] = experiment: Insecticidal activity against pupal stage of Spodoptera litura in compound-treated castor leaves assessed as pupal mortality at 5 ug/cm2 relative to control
Spodoptera litura [13] = experiment: Insecticidal activity against pupal stage of Spodoptera litura in compound-treated castor leaves assessed as pupal mortality at 10 ug/cm2 relative to control
Spodoptera litura [14] = experiment: Insecticidal activity against pupal stage of Spodoptera litura in compound-treated castor leaves assessed as pupal weight at 5 ug/cm2 (reference value: 302.4 +/- 5.9 mg)
Spodoptera litura [15] = experiment: Insecticidal activity against pupal stage of Spodoptera litura in compound-treated castor leaves assessed as pupal weight at 10 ug/cm2 (reference value: 302.4 +/- 5.9 mg)
Spodoptera litura [16] = experiment: Insecticidal activity against pupal stage of Spodoptera litura in compound-treated castor leaves assessed as pupal duration time at 5 ug/cm2 (reference value: 9.2 +/- 0.74 days)
Spodoptera litura [17] = experiment: Insecticidal activity against pupal stage of Spodoptera litura in compound-treated castor leaves assessed as pupal duration time at 10 ug/cm2 (reference value: 9.2 +/- 0.74 days)
Spodoptera litura [18] = experiment: Insecticidal activity against third-instar larval stage of Spodoptera litura in compound-treated castor leaves assessed as larval mortality at 5 ug/cm2 relative to control
Spodoptera litura [19] = experiment: Insecticidal activity against third-instar larval stage of Spodoptera litura in compound-treated castor leaves assessed as larval mortality at 10 ug/cm2 relative to control
Spodoptera litura [20] = experiment: Insecticidal activity against third-instar larval stage of Spodoptera litura in compound-treated castor leaves assessed as total larval duration time at 5 ug/cm2 (reference value: 12.4 +/- 0.48 days)
Spodoptera litura [21] = experiment: Insecticidal activity against third-instar larval stage of Spodoptera litura in compound-treated castor leaves assessed as total larval duration time at 10 ug/cm2 (reference value: 12.4 +/- 0.48 days)
Earias vittella [22] = experiment: Insecticidal activity against female adult Earias vitella assessed as adult longevity time at 5 ug/cm3 administered through artificial diet containing Abelmoschus esculentus seed powder (reference value: 8.6 +/- 0.48 days)
Earias vittella [23] = experiment: Insecticidal activity against female adult Earias vitella assessed as adult longevity time at 10 ug/cm3 administered through artificial diet containing Abelmoschus esculentus seed powder (reference value: 8.6 +/- 0.48 days)
Earias vittella [24] = experiment: Insecticidal activity against male adult Earias vitella assessed as adult longevity time at 5 ug/cm3 administered through artificial diet containing Abelmoschus esculentus seed powder (reference value: 8.2 +/- 0.4 days)
Earias vittella [25] = experiment: Insecticidal activity against male adult Earias vitella assessed as adult longevity time at 10 ug/cm3 administered through artificial diet containing Abelmoschus esculentus seed powder (reference value: 8.2 +/- 0.4 days)
Earias vittella [26] = experiment: Insecticidal activity against adult Earias vitella assessed as adult deformity at 10 ug/cm3 administered through artificial diet containing Abelmoschus esculentus seed powder (reference value: 4%)
Earias vittella [27] = experiment: Insecticidal activity against adult Earias vitella assessed as adult deformity at 5 ug/cm3 administered through artificial diet containing Abelmoschus esculentus seed powder (reference value: 4%)
Earias vittella [28] = experiment: Insecticidal activity against adult Earias vitella assessed as adult emergence at 5 ug/cm3 administered through artificial diet containing Abelmoschus esculentus seed powder (reference value: 88%)
Earias vittella [29] = experiment: Insecticidal activity against adult Earias vitella assessed as adult emergence at 10 ug/cm3 administered through artificial diet containing Abelmoschus esculentus seed powder (reference value: 88%)
Earias vittella [30] = experiment: Insecticidal activity against pupal stage of Earias vitella assessed as pupal mortality at 5 ug/cm3 administered through artificial diet containing Abelmoschus esculentus seed powder (reference value: 8%)
Earias vittella [31] = experiment: Insecticidal activity against pupal stage of Earias vitella assessed as pupal mortality at 10 ug/cm3 administered through artificial diet containing Abelmoschus esculentus seed powder (reference value: 8%)
Earias vittella [32] = experiment: Insecticidal activity against pupal stage of Earias vitella assessed as pupal weight at 5 ug/cm3 administered through artificial diet containing Abelmoschus esculentus seed powder (reference value: 88.2 +/- 4.01 mg)
Earias vittella [33] = experiment: Insecticidal activity against pupal stage of Earias vitella assessed as pupal weight at 10 ug/cm3 administered through artificial diet containing Abelmoschus esculentus seed powder (reference value: 88.2 +/- 4.01 mg)
Earias vittella [34] = experiment: Insecticidal activity against pupal stage of Earias vitella assessed as pupal duration time at 5 ug/cm3 administered through artificial diet containing Abelmoschus esculentus seed powder (reference value: 6.4 +/- 0.21 days)
Earias vittella [35] = experiment: Antifeedant activity against third-instar larval stage of Earias vitella assessed as decrease in diet consumption at 5 ug/cm3 administered through artificial diet containing Abelmoschus esculentus seed powder after 24 hr relative to acetone-treated control; set-up: scale not given: the % may be the effect or the level left
How it was run: (§2)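 Artificial diet was modified Klein medium with bhendi (Abelmoschus esculentus) seed powder in place of alfalfa. Compound in acetone was mixed into bhendi meal 12 h before diet preparation so the solvent evaporated. One 3 g diet cube was given to five freshly molted third-instar larvae in a muslin-covered container. After 24 h the cubes were weighed. %AF = 100 − (treated/control)×100.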

Earias vittella [36] = experiment: Antifeedant activity against third-instar larval stage of Earias vitella assessed as decrease in diet consumption at 10 ug/cm3 administered through artificial diet containing Abelmoschus esculentus seed powder after 24 hr relative to acetone-treated control; set-up: scale not given: the % may be the effect or the level left; how it was run: as §2
Earias vittella [37] = experiment: Insecticidal activity against pupal stage of Earias vitella assessed as pupal duration time at 10 ug/cm3 administered through artificial diet containing Abelmoschus esculentus seed powder (reference value: 6.4 +/- 0.21 days)
Earias vittella [38] = experiment: Insecticidal activity against third-instar larval stage of Earias vitella assessed as larval mortality at 10 ug/cm3 administered through artificial diet containing Abelmoschus esculentus seed powder (reference value: 4%)
Earias vittella [39] = experiment: Insecticidal activity against third-instar larval stage of Earias vitella assessed as larval mortality at 5 ug/cm3 administered through artificial diet containing Abelmoschus esculentus seed powder (reference value: 4%)
Earias vittella [40] = experiment: Insecticidal activity against third-instar larval stage of Earias vitella assessed as total larval duration time at 5 ug/cm3 administered through artificial diet containing Abelmoschus esculentus seed powder (reference value: 8.2 +/- 0.48 days)

SMILES | Time (Earias vittella [1]) [days] | Activity (Spodoptera litura [2]) [%] | Activity (Spodoptera litura [3]) [%] | Time (Spodoptera litura [4]) [days] | Time (Spodoptera litura [5]) [days] | Time (Spodoptera litura [6]) [days] | Time (Spodoptera litura [7]) [days] | Activity (Spodoptera litura [8]) [%] | Activity (Spodoptera litura [9]) [%] | Activity (Spodoptera litura [10]) [%] | Activity (Spodoptera litura [11]) [%] | mortality at 5 µg/cm2 (Spodoptera litura [12]) [%] | mortality at 10 µg/cm2 (Spodoptera litura [13]) [%] | Activity (Spodoptera litura [14]) [mg] | Activity (Spodoptera litura [15]) [mg] | Time (Spodoptera litura [16]) [days] | Time (Spodoptera litura [17]) [days] | mortality at 5 µg/cm2 (Spodoptera litura [18]) [%] | mortality at 10 µg/cm2 (Spodoptera litura [19]) [%] | Time (Spodoptera litura [20]) [days] | also measured
CC[C@@](C)(OC(C)=O)C(=O)O[C@H]1[C@H](OC(C)=O)C[C@@H]2[C@@](C)([C@@H]3C[C@H]4C=CO[C@H]4O3)[C@H](C)C[C@H](OC(C)=O)[C@@]2(COC(C)=O)[C@@]12CO2 [CLERODENDRIN B ACETATE] | 9.7 | 65.8 | 75 | 8.2 | 8 | 9 | 8.5 | 4.8 | 8.8 | 72 | 64 | 22.7 | 27 | 284.4 | 273.2 | 10.2 | 11 | 20 | 24 | 12.6 | Time (Spodoptera litura [21]): 13.1 days; Time (Earias vittella [22]): 7.4 days; Time (Earias vittella [23]): 7.2 days; Time (Earias vittella [24]): 6.8 days; Time (Earias vittella [25]): 6.4 days; Activity (Earias vittella [26]): 4%; Activity (Earias vittella [27]): 4%; Activity (Earias vittella [28]): 72.5%; Activity (Earias vittella [29]): 64%; mortality (Earias vittella [30]): 24%; mortality (Earias vittella [31]): 32%; Activity (Earias vittella [32]): 71.2 mg; Activity (Earias vittella [33]): 64.2 mg; Time (Earias vittella [34]): 7 days; Activity (Earias vittella [35]): 51%; Activity (Earias vittella [36]): 69%; Time (Earias vittella [37]): 8.8 days; mortality (Earias vittella [38]): 4%; mortality (Earias vittella [39]): 4%; Time (Earias vittella [40]): 9.2 days
CC[C@@](C)(OC(C)=O)C(=O)O[C@H]1[C@H](O)C[C@@H]2[C@@](C)([C@@H]3C[C@H]4C=CO[C@H]4O3)[C@H](C)C[C@H](OC(C)=O)[C@@]2(COC(C)=O)[C@@]12CO2 [CLERODENDRIN B] | 11.2 | 76.5 | 84.9 | 6.4 | 5.2 | 6.8 | 6.2 | 12 | 16.8 | 59.2 | 46.4 | 29.4 | 37 | 240 | 220.2 | 12 | 13 | 32 | 44 | 14.5 | Time (Spodoptera litura [21]): 15.8 days; Time (Earias vittella [22]): 5.8 days; Time (Earias vittella [23]): 4.8 days; Time (Earias vittella [24]): 5.4 days; Time (Earias vittella [25]): 4.6 days; Activity (Earias vittella [26]): 16%; Activity (Earias vittella [27]): 8%; Activity (Earias vittella [28]): 52.5%; Activity (Earias vittella [29]): 44%; mortality (Earias vittella [30]): 40%; mortality (Earias vittella [31]): 42.5%; Activity (Earias vittella [32]): 55 mg; Activity (Earias vittella [33]): 50.4 mg; Time (Earias vittella [34]): 10 days; Activity (Earias vittella [35]): 74.85%; Activity (Earias vittella [36]): 82.14%; Time (Earias vittella [37]): 12.2 days; mortality (Earias vittella [38]): 20%; mortality (Earias vittella [39]): 15%; Time (Earias vittella [40]): 10.6 days
